Assay results taken from ChEMBL document CHEMBL2412964, “Discovery of novel tetrahydro-pyrazolo [4,3-c] pyridines for the treatment of neuropathic pain: synthesis and neuropharmacology” (Eur J Med Chem, 2013).

What was measured:
Rattus norvegicus [1] = assay: Antinociceptive activity in Wistar rat chronic constriction injury model assessed as reversal of tactile allodynia at 100 mg/kg, ip after 120 mins (reference value: 4.1 +/- 2.1%); format: functional; details: route intraperitoneal
Rattus norvegicus [2] = assay: Antinociceptive activity in Wistar rat chronic constriction injury model assessed as reversal of mechanical allodynia at 100 mg/kg, ip after 60 mins (reference value: 4.9 +/- 1.0%); format: functional; details: route intraperitoneal
Rattus norvegicus [3] = assay: Antinociceptive activity in Wistar rat partial sciatic nerve ligation model assessed as reversal of spontaneous pain response at 100 mg/kg, ip after 30 mins (reference value: 3.2 +/- 0.3%); format: functional; details: route intraperitoneal
Rattus norvegicus [4] = assay: Antinociceptive activity in Wistar rat partial sciatic nerve ligation model assessed as reversal of spontaneous pain response at 100 mg/kg, ip after 120 mins (reference value: 1.2 +/- 0.1%); format: functional; details: route intraperitoneal
Rattus norvegicus [5] = assay: Antinociceptive activity in Wistar rat partial sciatic nerve ligation model assessed as reversal of spontaneous pain response at 100 mg/kg, ip after 60 mins (reference value: 2.9 +/- 0.3%); format: functional; details: route intraperitoneal
Mus musculus [6] = assay: Antinociceptive activity in Swiss albino mouse assessed as inhibition of acetic acid-induced writhing at 100 mg/kg administered 30 mins prior to acetic acid-challenge measured for 30 mins relative to control; format: functional
Outline: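 Swiss albino mice (20–25 g, either sex); writhing induced by i.p. 0.1 mL of 2.0% v/v acetic acid given half an hour after test compound dosing.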

Rattus norvegicus [7] = assay: Antinociceptive activity in Wistar rat partial sciatic nerve ligation model assessed as reversal of mechanical allodynia at 100 mg/kg, ip after 60 mins (reference value: 2.8 +/- 0.3%); format: functional; details: route intraperitoneal
Rattus norvegicus [8] = assay: Antinociceptive activity in Wistar rat chronic constriction injury model assessed as reversal of mechanical allodynia at 100 mg/kg, ip after 120 mins (reference value: 5.3 +/- 0.5%); format: functional; details: route intraperitoneal
Rattus norvegicus [9] = assay: Antinociceptive activity in Wistar rat chronic constriction injury model assessed as reversal of spontaneous pain response at 100 mg/kg, ip after 120 mins (reference value: 4.5 +/- 0.2%); format: functional; details: route intraperitoneal
Rattus norvegicus [10] = assay: Antinociceptive activity in Wistar rat partial sciatic nerve ligation model assessed as reversal of cold allodynia at 100 mg/kg, ip after 60 mins (reference value: 2.5 +/- 0.3%); format: functional; details: route intraperitoneal
Rattus norvegicus [11] = assay: Antinociceptive activity in Wistar rat partial sciatic nerve ligation model assessed as reversal of cold allodynia at 100 mg/kg, ip after 30 mins (reference value: 4.1 +/- 1.0%); format: functional; details: route intraperitoneal
Rattus norvegicus [12] = assay: Antinociceptive activity in Wistar rat partial sciatic nerve ligation model assessed as reversal of tactile allodynia at 100 mg/kg, ip after 60 mins (reference value: 12.5 +/- 1.2%); format: functional; details: route intraperitoneal
Rattus norvegicus [13] = assay: Antinociceptive activity in Wistar rat chronic constriction injury model assessed as reversal of cold allodynia at 100 mg/kg, ip after 30 mins (reference value: 0.6 +/- 2.7%); format: functional; details: route intraperitoneal
Mus musculus [14] = assay: Antinociceptive activity in Swiss albino mouse assessed as inhibition of formalin-induced flinching at 100 mg/kg administered 30 mins prior to test measured up to 5 mins relative to control; format: functional
Rattus norvegicus [15] = assay: Antinociceptive activity in Wistar rat chronic constriction injury model assessed as reversal of cold allodynia at 100 mg/kg, ip after 120 mins (reference value: 5.4 +/- 1.9%); format: functional; details: route intraperitoneal
Rattus norvegicus [16] = assay: Antinociceptive activity in Wistar rat chronic constriction injury model assessed as reversal of tactile allodynia at 100 mg/kg, ip after 60 mins (reference value: 1.3 +/- 0.3%); format: functional; details: route intraperitoneal
Rattus norvegicus [17] = assay: Antinociceptive activity in Wistar rat chronic constriction injury model assessed as reversal of spontaneous pain response at 100 mg/kg, ip after 30 mins (reference value: 8.9 +/- 4.6%); format: functional; details: route intraperitoneal
Rattus norvegicus [18] = assay: Antinociceptive activity in Wistar rat partial sciatic nerve ligation model assessed as reversal of tactile allodynia at 100 mg/kg, ip after 120 mins relative to control; format: functional; details: route intraperitoneal
Mus musculus [19] = assay: Neurotoxicity in Swiss albino mouse assessed as minimal motor impairment at 300 mg/kg after 0.5 hrs by rotarod test; format: toxicity, organism-based; parameters: dose 300 mg/kg; details: in vivo
Outline: (§1)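 Swiss albino mice of either sex, 20-25 g, dosed at 30, 100 and 300 mg/kg, three per group. Minimal motor impairment scored by rotarod at 0.5 and 4.0 h after dosing. Reported value is the lowest dose giving impairment in half or more of the mice.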

Mus musculus [20] = assay: Antinociceptive activity in Swiss albino mouse assessed as inhibition of formalin-induced flinching at 100 mg/kg administered 30 mins prior to test measured for 10 to 30 mins relative to control; format: functional
Mus musculus [21] = assay: Neurotoxicity in Swiss albino mouse assessed as minimal motor impairment at 300 mg/kg after 4 hrs by rotarod test; format: toxicity, organism-based; parameters: dose 300 mg/kg; details: in vivo; outline: as §1
Rattus norvegicus [22] = assay: Antinociceptive activity in Wistar rat partial sciatic nerve ligation model assessed as reversal of mechanical allodynia at 100 mg/kg, ip after 120 mins (reference value: 2.9 +/- 0.3%); format: functional; details: route intraperitoneal
Rattus norvegicus [23] = assay: Antinociceptive activity in Wistar rat chronic constriction injury model assessed as reversal of spontaneous pain response at 100 mg/kg, ip after 60 mins (reference value: 4.6 +/- 0.6%); format: functional; details: route intraperitoneal
Rattus norvegicus [24] = assay: Antinociceptive activity in Wistar rat chronic constriction injury model assessed as reversal of mechanical allodynia at 100 mg/kg, ip after 30 mins (reference value: 4.7 +/- 2.1%); format: functional; details: route intraperitoneal
Rattus norvegicus [25] = assay: Antinociceptive activity in Wistar rat chronic constriction injury model assessed as reversal of cold allodynia at 100 mg/kg, ip after 60 mins (reference value: 6.3 +/- 1.9%); format: functional; details: route intraperitoneal
Rattus norvegicus [26] = assay: Antinociceptive activity in Wistar rat partial sciatic nerve ligation model assessed as reversal of tactile allodynia at 100 mg/kg, ip after 30 mins (reference value: 7.7 +/- 0.7%); format: functional; details: route intraperitoneal
Rattus norvegicus [27] = assay: Antinociceptive activity in Wistar rat chronic constriction injury model assessed as reversal of tactile allodynia at 100 mg/kg, ip after 30 mins (reference value: 3.4 +/- 0.8%); format: functional; details: route intraperitoneal
Rattus norvegicus [28] = assay: Antinociceptive activity in Wistar rat partial sciatic nerve ligation model assessed as reversal of cold allodynia at 100 mg/kg, ip after 120 mins (reference value: 1.5 +/- 0.5%); format: functional; details: route intraperitoneal
Rattus norvegicus [29] = assay: Antinociceptive activity in Wistar rat partial sciatic nerve ligation model assessed as reversal of mechanical allodynia at 100 mg/kg, ip after 30 mins (reference value: 2.9 +/- 0.3%); format: functional; details: route intraperitoneal

SMILES | Activity (Rattus norvegicus [1]) | Activity (Rattus norvegicus [2]) | Activity (Rattus norvegicus [3]) | Activity (Rattus norvegicus [4]) | Activity (Rattus norvegicus [5]) | inhibition in vivo at 100 mg/kg (Mus musculus [6]) | Activity (Rattus norvegicus [7]) | Activity (Rattus norvegicus [8]) | Activity (Rattus norvegicus [9]) | Activity (Rattus norvegicus [10]) | Activity (Rattus norvegicus [11]) | Activity (Rattus norvegicus [12]) | Activity (Rattus norvegicus [13]) | inhibition in vivo at 100 mg/kg (Mus musculus [14]) | Activity (Rattus norvegicus [15]) | Activity (Rattus norvegicus [16]) | Activity (Rattus norvegicus [17]) | Activity (Rattus norvegicus [18]) | Activity (Mus musculus [19]) | inhibition in vivo at 100 mg/kg (Mus musculus [20]) | other results
CCN1CCc2c(c(C)nn2C(=O)Nc2ccc(Br)cc2)C1 | 57.7% | 66.7% | 56.7% | 41.3% | 60.8% | 59.7% | 70% | 61.1% | 63.6% | 43.7% | 59.7% | 58.3% | 67.4% | 1.7% | 32.6% | 70.5% | 73.9% | 29.2% | Non-toxic | 81.6% | Activity (Mus musculus [21]): Non-toxic; Activity (Rattus norvegicus [22]): 40%; Activity (Rattus norvegicus [23]): 65.1%; Activity (Rattus norvegicus [24]): 83.3%; Activity (Rattus norvegicus [25]): 38.1%; Activity (Rattus norvegicus [26]): 58.3%; Activity (Rattus norvegicus [27]): 57.7%; Activity (Rattus norvegicus [28]): 41.5%; Activity (Rattus norvegicus [29]): 50%
CCN1CCc2c(c(C(C)(C)C)nn2C(=O)Nc2cc(C)ccc2F)C1 | 4.5% | 12.7% | 15.5% | 7.5% | 9.9% | 17.5% | 12.1% | 8.8% | 53.9% | 16.4% | 19.3% | 12.2% | 3.4% | 7% | 12% | 12.2% | 14.4% | 4.5% | Non-toxic | 60.5% | Activity (Mus musculus [21]): Non-toxic; Activity (Rattus norvegicus [22]): 8.8%; Activity (Rattus norvegicus [23]): 20.5%; Activity (Rattus norvegicus [24]): 13.8%; Activity (Rattus norvegicus [25]): 7.1%; Activity (Rattus norvegicus [26]): 12.2%; Activity (Rattus norvegicus [27]): 19.7%; Activity (Rattus norvegicus [28]): 19.3%; Activity (Rattus norvegicus [29]): 12.1%
CCN1CCc2c(c(C(C)(C)C)nn2C(=O)Nc2cccc(C(F)(F)F)c2)C1 | 9.9% | 12.2% | 87.3% | 19.8% | 42.2% | 61.4% | 59.5% | 12.1% | 75.2% | 19.1% | 52.7% | 13% | 55.6% | 2.6% | 9.3% | 13.7% | 89.5% | 13% | Non-toxic | 55.1% | Activity (Mus musculus [21]): Non-toxic; Activity (Rattus norvegicus [22]): 45.8%; Activity (Rattus norvegicus [23]): 65.6%; Activity (Rattus norvegicus [24]): 3.6%; Activity (Rattus norvegicus [25]): 35%; Activity (Rattus norvegicus [26]): 24.7%; Activity (Rattus norvegicus [27]): 6.7%; Activity (Rattus norvegicus [28]): 15%; Activity (Rattus norvegicus [29]): 52.8%
CCN1CCc2c(c(C(C)(C)C)nn2C(=O)Nc2ccc(Cl)cc2)C1 | 12.8% | 11.7% | 20.9% | 6.3% | 13.9% | 15.8% | 16.7% | 2.2% | 12.5% | 17.2% | 18.2% | 3.5% | 17.8% | 3.5% | 10.5% | 13.8% | 18.3% | 28.5% | Non-toxic | 68.3% | Activity (Mus musculus [21]): Non-toxic; Activity (Rattus norvegicus [22]): 11.1%; Activity (Rattus norvegicus [23]): 22.3%; Activity (Rattus norvegicus [24]): 20%; Activity (Rattus norvegicus [25]): 10.8%; Activity (Rattus norvegicus [26]): 15.1%; Activity (Rattus norvegicus [27]): 13.8%; Activity (Rattus norvegicus [28]): 10.6%; Activity (Rattus norvegicus [29]): 11.1%
CCN1CCc2c(c(C)nn2C(=O)Nc2ccc(Cl)cc2)C1 | 19.7% | 14.6% | 13.6% | 11% | 12.7% | 55.2% | 5% | 8.3% | 27.4% | 7.9% | 13.2% | 8.2% | 15.9% | 1.7% | 9.5% | 8% | 16.9% | 14.2% | Non-toxic | 7.5% | Activity (Mus musculus [21]): Non-toxic; Activity (Rattus norvegicus [22]): 11.3%; Activity (Rattus norvegicus [23]): 15%; Activity (Rattus norvegicus [24]): 14.6%; Activity (Rattus norvegicus [25]): 23%; Activity (Rattus norvegicus [26]): 18.1%; Activity (Rattus norvegicus [27]): 13.2%; Activity (Rattus norvegicus [28]): 11%; Activity (Rattus norvegicus [29]): 17.5%
